Molecules are shown by their SMILES. pKi: −log10 of the molar value.

A short description of this experiment: Inhibition of Vibrio cholerae alpha-carbonic anhydrase preincubated for 15 mins by stopped-flow CO2 hydration assay. An outline of the steps: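 Stopped-flow CO2 hydration assay, phenol red 0.2 mM read at 557 nm, 20 mM Hepes pH 7.4 with 20 mM NaBF4 for ionic strength. Initial rates followed 10–100 s, CO2 1.7–17 mM. Inhibitor (10 mM DMSO stock, buffer dilutions down to 0.01 nM) preincubated with enzyme 15 min at RT. Uncatalyzed rate subtracted; Ki by nonlinear least squares and Cheng–Prusoff, mean of ≥3 determinations.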
In the case of `CC(=O)Nc1nnc(S(N)(=O)=O)s1` [ACETAZOLAMIDE], the pKi (in general, the Ki on a negative log10 scale, so that one unit is a factor of ten) is […].
In the case of `C=CCn1c(SCC(=O)Nc2ccc(S(N)(=O)=O)cc2)nc2ccc(C)cc2c1=O`, the pKi was 8.22.
As for `Cc1cccc2nc(SCC(=O)Nc3ccc(S(N)(=O)=O)cc3)n(Cc3ccccc3)c(=S)c12`, the figure is 8.11.
The compound `Cc1cccc2c(=O)n(Cc3ccccc3)c(SCC(=O)Nc3ccc(S(N)(=O)=O)cc3)nc12` gave a pKi of 8.07.
Compound `NS(=O)(=O)c1ccc(NC(=O)CSc2nc3ccc([N+](=O)[O-])cc3c(=S)n2Cc2ccccc2)cc1` had a pKi of less than 5.00.
The value for `Cc1cccc2c(=S)n(Cc3ccccc3)c(SCC(=O)Nc3ccc(S(N)(=O)=O)cc3)nc12` was 8.06; that for `COc1ccc2nc(SCC(=O)Nc3ccc(S(N)(=O)=O)cc3)n(Cc3ccccc3)c(=O)c2c1` was less than 5.00; that for `Cc1ccc2nc(SCC(=O)Nc3ccc(S(N)(=O)=O)cc3)n(Cc3ccccc3)c(=S)c2c1` was 8.26.
As for `COc1cccc2c(=S)n(Cc3ccccc3)c(SCC(=O)Nc3ccc(S(N)(=O)=O)cc3)nc12`, the figure is 8.10; as for `NS(=O)(=O)c1ccc(NC(=O)CSc2nc3ccc([N+](=O)[O-])cc3c(=O)n2Cc2ccccc2)cc1`, less than 5.00.
As for `Cc1ccc2nc(SCC(=O)Nc3ccc(S(N)(=O)=O)cc3)n(Cc3ccccc3)c(=O)c2c1`, the figure is 8.57; as for `COc1cccc2c(=O)n(Cc3ccccc3)c(SCC(=O)Nc3ccc(S(N)(=O)=O)cc3)nc12`, less than 5.00; as for `C=CCn1c(SCC(=O)Nc2ccc(S(N)(=O)=O)cc2)nc2ccc([N+](=O)[O-])cc2c1=O`, 8.18.
